Screens (PubChem BioAssay)
Most compounds without a hit are left out; they make up all but 3.2% or so of the library.
PfHsp90 set2: growth inhibition of PfHsp90-expressing yeast, primary screen, antimalarial PfHsp90 inhibitor project, S. cerevisiae, BacTiter-Glo luminescence, single point, set 2; inhibition, % at 9.4 µM; AID 504621, 2011; 310,000 tested, 0.32% active; BacTiter-Glo ATP, 48 h; yeast lacking PDR1 and PDR3 efflux regulators;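 active = every replicate shows inhibition above about 80%, whatever the replicate mean, limit read from the data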;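 note: 0% = DMSO neutral controls and 100% = 20 µM radicicol positive controls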
Cneo AK release: Cryptococcus neoformans cell lysis inducers, primary screen, AK release luminescence, single concentration; 360,000 tested, 0.2% active; C. neoformans lysis, adenylate kinase release luminescence, 4 h; normalised: neutral wells 0, clomiphene wells 100; lysis activity, % at 15 µM;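 active = mean lysis activity across replicates of at least 80%, whatever share of replicates individually reach that level; inactive = mean lysis activity below 80%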
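Material – log-phase Cryptococcus neoformans yeast cells · Input – 5 × 10^6 yeast cells/mL · Medium – fresh YPD growth medium · Doses – single compound concentration per well · Timing – static 4 h at 37 °C with compound, 1 h detection · Detection – adenylate kinase release luminescence · Read-out – signal increase indicating cell lysis · Control set – Clomiphene as positive lysis control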
DENV2 CPE: inhibitors of DENV2 cytopathic effect, primary screen, cell-based, plate reader, single concentration | DENV2-infected cells, cytopathic effect rescue | CPE inhibition, % at 9.99 µM | 350,000 tested, 1.7% active; in the data active = CPE inhibition above about 20%, passing the limit was not always enough; tested in BHK-21 cells;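 note: 0% = median of neutral control wells and 100% = median of positive control wells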
AF4-AF9 inh: inhibitors of AF4 peptide binding to AF9, primary screen, biochemical, AlphaScreen, biotin-AF4 peptide, FLAG-AF9, single point. 350,000 tested, 0.47% active. inhibition, % at 10 µM. AID 651704, 2012. Protein AF-9 (Homo sapiens), P42568;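 active = every replicate reaching a set inhibition limit, whatever the replicate mean, cut at about 25% in these data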;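 note: 0% = plate neutral control median and 100% = total signal loss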
S100A4 MyoIIA: inhibitors of S100A4-myosin IIA peptide binding, primary screen, biochemical, fluorescence polarization, TAMRA-MyoIIA peptide; Protein S100-A4 (Homo sapiens), P26447; inhibition, % at 10.7 µM; 360,000 tested, 0.14% active; AID 652163, 2013;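 active = mean inhibition of at least 70% across replicates, with every replicate also reaching that level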
Target sequence (P26447 whole entry, looked up): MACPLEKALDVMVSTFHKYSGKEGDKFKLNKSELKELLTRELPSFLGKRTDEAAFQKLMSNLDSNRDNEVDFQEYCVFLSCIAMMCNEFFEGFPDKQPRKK
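Compound dosing: one dose per compound; test system: human S100A4 monomer with TAMRA-labelled myosin IIA peptide; probe or stimulus: TAMRA-labelled myosin IIA heavy-chain peptide probe, 5 nM; medium: HEPES buffer with Ca2+, pH 7.2; schedule: 5 min incubation before reading; benchmarks: neutral control DMSO, positive control TFP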
Ecoli rRNA inh: reduced GFP signal of wild-type E. coli, primary screen, bacterial rRNA inhibitor project, GFP/RFP fluorescence, OD600, single point. AID 720706, 2013. 350,000 tested, 1.6% active. GFP signal change (wild-type ribosome), % (no concentration beside the values). E. coli WT GFP vs humanized-ribosome RFP mutants, 24 h; stronger effect = lower value; DMSO median 0, no signal -100;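 active = significant combined selectivity score with lowered wild-type GFP, culture density cut under 30%, mutant RFP and density less affected; inactive = any of these conditions unmet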
* marks the source's active call; other numbers are inactive results; x = not tested or not shown; ! = a repeat was not active.

SMILES | PfHsp90 set2 | Cneo AK release | DENV2 CPE | AF4-AF9 inh | S100A4 MyoIIA | Ecoli rRNA inh
CNC(=O)C[C@@H]1CC[C@@H]2[C@H](COC[C@H](O)CN2S(=O)(=O)c2cccc(Cl)c2)O1 | x | 100* | 0 | 2 | 5 | 3
COc1ccccc1OCCNC(=O)c1ccc(C(C)(C)C)cc1 | 2 | x | 15 | 0 | 0 | -11
COc1ccc(NC(=O)COC(=O)[C@@H]2CCCN2C(=O)c2cccs2)cc1 | -9 | -2 | x | x | x | x
CCc1ccc(S(=O)(=O)/N=C2\C=C(Nc3ccc(C(=O)O)cc3)C(=O)c3ccccc32)cc1 | -21 | -1 | 4 | 28* | -1 | 7
NCC[C@@H]1CC[C@@H](NC(=O)C2CCCC2)[C@@H](CO)O1 | x | 0 | 36* | 0 | 1 | 3
COc1cc(/C=N/N2CCN(c3ccccc3)CC2)cc(OC)c1OC(C)=O | 9 | 2 | 0 | 26* | 0 | 8
CC(C)c1ccc(/C=N/NC(=O)c2cc(-c3cccc([N+](=O)[O-])c3)n[nH]2)cc1 | -11 | -2 | 34* | -2 | 0 | -10
C[C@@H]1CN([C@H](C)CO)C(=O)c2cc(NS(=O)(=O)c3ccc(Cl)cc3)ccc2O[C@@H](C)CCCCO[C@H]1CN(C)Cc1ccc(Cl)c(Cl)c1 | x | 5 | -9 | 3 | 102* | 1
Cc1ccc(C(=O)C(SC(C)(C)C)n2cncn2)cc1 (configuration not stated) | 83* | -3 | 4 | -15 | 1 | 7
C[C@H]1CN([C@@H](C)CO)C(=O)c2cc(NC(=O)CCC(F)(F)F)ccc2O[C@@H]1CN(C)Cc1ccccc1 | x | 1 | 1 | -6 | -3 | 1
Cc1ccc(S(=O)(=O)Nc2ccc3c(c2)C(=O)N([C@@H](C)CO)C[C@@H](C)[C@H](CN(C)S(=O)(=O)c2cccs2)OCCCC[C@H](C)O3)cc1 | x | 1 | -5 | -4 | -19 | 1
Cc1cc(OC(=O)c2cc(Cl)ccc2Cl)c([N+](=O)[O-])c(=O)[nH]1 | 4 | 3 | 5 | -4 | -5 | -18
Cc1cccc(C)c1OCC(=O)NNC(=S)NC(=O)C1CC1 | 104* | 6 | 1 | 0 | 10 | -58
COc1ccc(S(=O)(=O)Nc2ccc3c(c2)C(=O)N([C@H](C)CO)C[C@@H](C)[C@@H](CN(C)S(=O)(=O)c2c(C)noc2C)OCCCC[C@H](C)O3)cc1 | x | 1 | -14 | 0 | 0 | -1
Cc1ccccc1OCCCCN1CCCCC1 | -4 | 0 | 34* | 3 | -5 | 8
NC(=O)C1CCN(C(=O)C2CC(=O)N(c3ccc4c(c3)OCCO4)C2)CC1 (configuration not stated) | -3 | 4 | 24* | 1 | 2 | 4
C[C@@H]1CN([C@H](C)CO)C(=O)c2cc(NS(=O)(=O)c3ccc(F)cc3)ccc2O[C@@H](C)CCCCO[C@H]1CN(C)C(=O)Nc1ccc(F)cc1 | x | -1 | -11 | x | x | -4
C[C@@H]1CN([C@@H](C)CO)S(=O)(=O)c2ccc(C#CC3CC3)cc2O[C@@H]1CN(C)C(=O)c1cnccn1 | x | 4 | -2 | 0 | -13 | 4
O=C(Nc1cccc(Cl)c1)N1C[C@@H]2[C@H](c3ccccc31)[C@H](CO)N2C(=O)c1cccnc1 | x | -9 | x | x | x | -20*
CC(C)C[C@H]1CN([C@@H](CC(C)C)CN2CCC[C@@H]2CN2C(=S)NC[C@@H]2Cc2ccc(O)cc2)C(=S)N1CCc1ccccc1 | x | 0 | 3 | 3 | -1 | 19
CC(C)CC#Cc1cnc2c(c1)C(=O)N([C@@H](C)CO)C[C@@H](C)[C@H](CN(C)C(=O)Nc1ccccc1F)O2 | x | 19 | -4 | -2 | 19 | 0
CC(C)c1ccc(-c2cc(C(=O)N3N=C(C(F)F)CC3(O)C(F)F)c3ccccc3n2)cc1 (configuration not stated) | 111* | -12 | x | x | x | x
